Experimental data reported in ChEMBL document CHEMBL5058577, “EUbOPEN Chemogenomics Library 2 (Multiplex)” (2022).

System: Fibroblast
Assay: Multiplex assay against human fibroblast
Type: toxicity, cell-based
Method in brief: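 Values for tubulin, mitochondrial-mass and membrane-permeability phenotypes are per cents of cells with healthy nuclei. These cells were identified by CellPathfinder machine-learning gating of live cells that had been stained at seeding with Hoechst33342, BioTracker Green Microtubule Cytoskeleton Dye, MitoTracker Red and Annexin V Alexa Fluor 680 and imaged on a CQ1 microscope at 37°C and 5% CO2 after compound addition. The gating first set Hoechst high-intensity objects apart from normal cells, then split normal cells into healthy, pyknosed or fragmented nuclei, and pyknosed cells into mitotic or apoptotic.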

[1] = 12 h, 1 µM, compound concentration 1 uM, replicate 1
[2] = 12 h, 1 µM, compound concentration 1 uM, replicate 2
[3] = 12 h, 10 µM, compound concentration 10 uM, replicate 1
[4] = 12 h, 10 µM, compound concentration 10 uM, replicate 2
[5] = 24 h, 1 µM, compound concentration 1 uM, replicate 1
[6] = 24 h, 1 µM, compound concentration 1 uM, replicate 2
[7] = 24 h, 10 µM, compound concentration 10 uM, replicate 1
[8] = 24 h, 10 µM, compound concentration 10 uM, replicate 2
[9] = 48 h, 1 µM, compound concentration 1 uM, replicate 1
[10] = 48 h, 1 µM, compound concentration 1 uM, replicate 2
[11] = 48 h, 10 µM, compound concentration 10 uM, replicate 1
[12] = 48 h, 10 µM, compound concentration 10 uM, replicate 2

COc1cc(Nc2ncc3c(n2)-c2ccc(Cl)cc2C(c2c(F)cccc2OC)=NC3)ccc1C(=O)O [ALISERTIB]
Population Apoptotic (%) [1]: 39% | Population Fragmented Nuclei (%) [1]: 11% | Population Healthy Nuclei (%) [1]: 66% | Population Hoechst High Intensity Objects (%) [1]: 1% | Population Membrane Permeable-Phenotype (%) [1]: 2% | Population Mitochondria Different-Phenotype (%) [1]: 4% | Population Mitotic Cells (%) [1]: 60% | Population Normal (%) [1]: 98% | Population Pyknosed Nuclei (%) [1]: 21% | Population Tubulin-Different-Phenotype (%) [1]: 23% | Population Apoptotic (%) [2]: 42% | Population Fragmented Nuclei (%) [2]: 18% | Population Healthy Nuclei (%) [2]: 47% | Population Hoechst High Intensity Objects (%) [2]: 8% | Population Membrane Permeable-Phenotype (%) [2]: 7% | Population Mitochondria Different-Phenotype (%) [2]: 7% | Population Mitotic Cells (%) [2]: 57% | Population Normal (%) [2]: 91% | Population Pyknosed Nuclei (%) [2]: 33% | Population Tubulin-Different-Phenotype (%) [2]: 41% | Population Apoptotic (%) [3]: 56% | Population Fragmented Nuclei (%) [3]: 28% | Population Healthy Nuclei (%) [3]: 47% | Population Hoechst High Intensity Objects (%) [3]: 13% | Population Membrane Permeable-Phenotype (%) [3]: 1% | Population Mitochondria Different-Phenotype (%) [3]: 22% | Population Mitotic Cells (%) [3]: 43% | Population Normal (%) [3]: 86% | Population Pyknosed Nuclei (%) [3]: 24% | Population Tubulin-Different-Phenotype (%) [3]: 69% | Total Cell Count [3]: 209 | Population Apoptotic (%) [4]: 48% | Population Fragmented Nuclei (%) [4]: 35% | Population Healthy Nuclei (%) [4]: 30% | Population Hoechst High Intensity Objects (%) [4]: 8% | Population Membrane Permeable-Phenotype (%) [4]: 4% | Population Mitochondria Different-Phenotype (%) [4]: 16% | Population Mitotic Cells (%) [4]: 51% | Population Normal (%) [4]: 91% | Population Pyknosed Nuclei (%) [4]: 33% | Population Tubulin-Different-Phenotype (%) [4]: 64% | Total Cell Count [4]: 89 | Population Apoptotic (%) [5]: 36% | Population Fragmented Nuclei (%) [5]: 12% | Population Healthy Nuclei (%) [5]: 69% | Population Hoechst High Intensity Objects (%) [5]: 2% | Population Membrane Permeable-Phenotype (%) [5]: 2% | Population Mitochondria Different-Phenotype (%) [5]: 6% | Population Mitotic Cells (%) [5]: 63% | Population Normal (%) [5]: 97% | Population Pyknosed Nuclei (%) [5]: 18% | Population Tubulin-Different-Phenotype (%) [5]: 28% | Total Cell Count [5]: 123 | Population Apoptotic (%) [6]: 48% | Population Fragmented Nuclei (%) [6]: 26% | Population Healthy Nuclei (%) [6]: 47% | Population Hoechst High Intensity Objects (%) [6]: 4% | Population Membrane Permeable-Phenotype (%) [6]: 4% | Population Mitotic Cells (%) [6]: 51% | Population Normal (%) [6]: 95% | Population Pyknosed Nuclei (%) [6]: 26% | Population Tubulin-Different-Phenotype (%) [6]: 47% | Population Apoptotic (%) [7]: 64% | Population Fragmented Nuclei (%) [7]: 29% | Population Healthy Nuclei (%) [7]: 44% | Population Hoechst High Intensity Objects (%) [7]: 13% | Population Membrane Permeable-Phenotype (%) [7]: 1% | Population Mitochondria Different-Phenotype (%) [7]: 24% | Population Mitotic Cells (%) [7]: 35% | Population Normal (%) [7]: 86% | Population Pyknosed Nuclei (%) [7]: 25% | Population Tubulin-Different-Phenotype (%) [7]: 68% | Total Cell Count [7]: 191 | Population Apoptotic (%) [8]: 56% | Population Fragmented Nuclei (%) [8]: 45% | Population Healthy Nuclei (%) [8]: 36% | Population Hoechst High Intensity Objects (%) [8]: 5% | Population Membrane Permeable-Phenotype (%) [8]: 0% | Population Mitochondria Different-Phenotype (%) [8]: 9% | Population Mitotic Cells (%) [8]: 43% | Population Normal (%) [8]: 94% | Population Pyknosed Nuclei (%) [8]: 18% | Population Tubulin-Different-Phenotype (%) [8]: 71% | Total Cell Count [8]: 93 | Population Apoptotic (%) [9]: 57% | Population Fragmented Nuclei (%) [9]: 15% | Population Healthy Nuclei (%) [9]: 65% | Population Hoechst High Intensity Objects (%) [9]: 5% | Population Membrane Permeable-Phenotype (%) [9]: 4% | Population Mitochondria Different-Phenotype (%) [9]: 5% | Population Mitotic Cells (%) [9]: 42% | Population Normal (%) [9]: 94% | Population Pyknosed Nuclei (%) [9]: 19% | Population Tubulin-Different-Phenotype (%) [9]: 32% | Total Cell Count [9]: 115 | Population Apoptotic (%) [10]: 38% | Population Fragmented Nuclei (%) [10]: 33% | Population Healthy Nuclei (%) [10]: 42% | Population Membrane Permeable-Phenotype (%) [10]: 7% | Population Mitotic Cells (%) [10]: 61% | Population Pyknosed Nuclei (%) [10]: 24% | Population Tubulin-Different-Phenotype (%) [10]: 54% | Population Apoptotic (%) [11]: 84% | Population Fragmented Nuclei (%) [11]: 38% | Population Healthy Nuclei (%) [11]: 35% | Population Hoechst High Intensity Objects (%) [11]: 23% | Population Membrane Permeable-Phenotype (%) [11]: 5% | Population Mitochondria Different-Phenotype (%) [11]: 37% | Population Mitotic Cells (%) [11]: 15% | Population Normal (%) [11]: 76% | Population Pyknosed Nuclei (%) [11]: 26% | Population Tubulin-Different-Phenotype (%) [11]: 80% | Total Cell Count [11]: 188 | Population Apoptotic (%) [12]: 66% | Population Fragmented Nuclei (%) [12]: 37% | Population Healthy Nuclei (%) [12]: 51% | Population Hoechst High Intensity Objects (%) [12]: 8% | Population Membrane Permeable-Phenotype (%) [12]: 2% | Population Mitochondria Different-Phenotype (%) [12]: 15% | Population Mitotic Cells (%) [12]: 33% | Population Normal (%) [12]: 91% | Population Pyknosed Nuclei (%) [12]: 11% | Population Tubulin-Different-Phenotype (%) [12]: 65% | Total Cell Count [12]: 85

CN(C)C/C=C/C(=O)Nc1ccc(C(=O)N2CCCC(Nc3ncc(Cl)c(-c4c[nH]c5ccccc45)n3)C2)cc1 (stereo not drawn)
Population Apoptotic (%) [1]: 48% | Population Fragmented Nuclei (%) [1]: 15% | Population Healthy Nuclei (%) [1]: 64% | Population Hoechst High Intensity Objects (%) [1]: 2% | Population Membrane Permeable-Phenotype (%) [1]: 2% | Population Mitochondria Different-Phenotype (%) [1]: 11% | Population Mitotic Cells (%) [1]: 51% | Population Normal (%) [1]: 97% | Population Pyknosed Nuclei (%) [1]: 19% | Population Tubulin-Different-Phenotype (%) [1]: 40% | Total Cell Count [1]: 152 | Population Apoptotic (%) [2]: 46% | Population Fragmented Nuclei (%) [2]: 21% | Population Healthy Nuclei (%) [2]: 53% | Population Hoechst High Intensity Objects (%) [2]: 6% | Population Membrane Permeable-Phenotype (%) [2]: 3% | Population Mitochondria Different-Phenotype (%) [2]: 13% | Population Mitotic Cells (%) [2]: 53% | Population Normal (%) [2]: 93% | Population Pyknosed Nuclei (%) [2]: 25% | Total Cell Count [2]: 182 | Population Apoptotic (%) [3]: 59% | Population Fragmented Nuclei (%) [3]: 18% | Population Healthy Nuclei (%) [3]: 53% | Population Hoechst High Intensity Objects (%) [3]: 4% | Population Membrane Permeable-Phenotype (%) [3]: 1% | Population Mitochondria Different-Phenotype (%) [3]: 37% | Population Mitotic Cells (%) [3]: 40% | Population Normal (%) [3]: 95% | Population Pyknosed Nuclei (%) [3]: 27% | Population Tubulin-Different-Phenotype (%) [3]: 77% | Total Cell Count [3]: 140 | Population Apoptotic (%) [4]: 48% | Population Fragmented Nuclei (%) [4]: 23% | Population Healthy Nuclei (%) [4]: 41% | Population Hoechst High Intensity Objects (%) [4]: 8% | Population Membrane Permeable-Phenotype (%) [4]: 12% | Population Mitochondria Different-Phenotype (%) [4]: 19% | Population Mitotic Cells (%) [4]: 51% | Population Normal (%) [4]: 91% | Population Pyknosed Nuclei (%) [4]: 35% | Population Tubulin-Different-Phenotype (%) [4]: 58% | Total Cell Count [4]: 147 | Population Apoptotic (%) [5]: 68% | Population Fragmented Nuclei (%) [5]: 25% | Population Healthy Nuclei (%) [5]: 48% | Population Hoechst High Intensity Objects (%) [5]: 7% | Population Membrane Permeable-Phenotype (%) [5]: 2% | Population Mitochondria Different-Phenotype (%) [5]: 7% | Population Mitotic Cells (%) [5]: 31% | Population Normal (%) [5]: 92% | Population Pyknosed Nuclei (%) [5]: 26% | Population Tubulin-Different-Phenotype (%) [5]: 40% | Total Cell Count [5]: 155 | Population Apoptotic (%) [6]: 37% | Population Fragmented Nuclei (%) [6]: 26% | Population Healthy Nuclei (%) [6]: 49% | Population Membrane Permeable-Phenotype (%) [6]: 10% | Population Mitochondria Different-Phenotype (%) [6]: 10% | Population Mitotic Cells (%) [6]: 62% | Population Pyknosed Nuclei (%) [6]: 23% | Population Tubulin-Different-Phenotype (%) [6]: 54% | Total Cell Count [6]: 181 | Population Apoptotic (%) [7]: 65% | Population Fragmented Nuclei (%) [7]: 13% | Population Healthy Nuclei (%) [7]: 49% | Population Hoechst High Intensity Objects (%) [7]: 2% | Population Membrane Permeable-Phenotype (%) [7]: 0% | Population Mitochondria Different-Phenotype (%) [7]: 52% | Population Mitotic Cells (%) [7]: 34% | Population Normal (%) [7]: 97% | Population Pyknosed Nuclei (%) [7]: 37% | Population Tubulin-Different-Phenotype (%) [7]: 84% | Total Cell Count [7]: 119 | Population Apoptotic (%) [8]: 47% | Population Fragmented Nuclei (%) [8]: 30% | Population Healthy Nuclei (%) [8]: 42% | Population Hoechst High Intensity Objects (%) [8]: 6% | Population Membrane Permeable-Phenotype (%) [8]: 5% | Population Mitochondria Different-Phenotype (%) [8]: 35% | Population Mitotic Cells (%) [8]: 52% | Population Normal (%) [8]: 93% | Population Pyknosed Nuclei (%) [8]: 27% | Population Tubulin-Different-Phenotype (%) [8]: 72% | Total Cell Count [8]: 149 | Population Apoptotic (%) [9]: 63% | Population Fragmented Nuclei (%) [9]: 33% | Population Healthy Nuclei (%) [9]: 36% | Population Hoechst High Intensity Objects (%) [9]: 10% | Population Membrane Permeable-Phenotype (%) [9]: 2% | Population Mitochondria Different-Phenotype (%) [9]: 20% | Population Mitotic Cells (%) [9]: 36% | Population Normal (%) [9]: 90% | Population Pyknosed Nuclei (%) [9]: 30% | Population Tubulin-Different-Phenotype (%) [9]: 48% | Total Cell Count [9]: 150 | Population Apoptotic (%) [10]: 60% | Population Fragmented Nuclei (%) [10]: 35% | Population Healthy Nuclei (%) [10]: 40% | Population Hoechst High Intensity Objects (%) [10]: 8% | Population Membrane Permeable-Phenotype (%) [10]: 8% | Population Mitochondria Different-Phenotype (%) [10]: 25% | Population Mitotic Cells (%) [10]: 40% | Population Normal (%) [10]: 91% | Population Pyknosed Nuclei (%) [10]: 24% | Population Tubulin-Different-Phenotype (%) [10]: 68% | Total Cell Count [10]: 158 | Population Apoptotic (%) [11]: 77% | Population Fragmented Nuclei (%) [11]: 28% | Population Healthy Nuclei (%) [11]: 20% | Population Hoechst High Intensity Objects (%) [11]: 14% | Population Membrane Permeable-Phenotype (%) [11]: 0% | Population Mitochondria Different-Phenotype (%) [11]: 55% | Population Mitotic Cells (%) [11]: 22% | Population Normal (%) [11]: 85% | Population Pyknosed Nuclei (%) [11]: 51% | Population Tubulin-Different-Phenotype (%) [11]: 66% | Total Cell Count [11]: 103 | Population Apoptotic (%) [12]: 68% | Population Fragmented Nuclei (%) [12]: 27% | Population Healthy Nuclei (%) [12]: 41% | Population Hoechst High Intensity Objects (%) [12]: 13% | Population Membrane Permeable-Phenotype (%) [12]: 17% | Population Mitochondria Different-Phenotype (%) [12]: 29% | Population Mitotic Cells (%) [12]: 31% | Population Normal (%) [12]: 86% | Population Pyknosed Nuclei (%) [12]: 30% | Population Tubulin-Different-Phenotype (%) [12]: 80% | Total Cell Count [12]: 130
